From ChEMBL document CHEMBL1124346 (J Med Chem, 1989)

Columns and labels:
D(2) dopamine receptor [1] = target: T1, D(2) dopamine receptor (Rattus norvegicus, UniProt P61169); test: Binding activity against dopamine receptor D2 in rat brain, using [3H]spiperone as the radioligand; assay type: tissue-based
Method in brief: (§1)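 Rat striatal membranes; [3H]spiperone 0.95–1.4 nM final, with 40 nM ketanserin in all tubes to mask 5HT-2 sites. Buffer 50 mM Tris-HCl pH 7.4 with 120 mM NaCl, 5 mM KCl, 2 mM CaCl2, 1 mM MgCl2; 37 °C.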

D(1A) dopamine receptor [2] = target: T2, D(1A) dopamine receptor (Rattus norvegicus, UniProt P18901); test: Binding activity against Dopamine receptor D1 in rat brain, using [3H]SCH-23390 as the radioligand; assay type: tissue-based
[3] = target: Muscarinic acetylcholine receptor; test: Binding activity against muscarinic acetylcholine receptor in rat brain using [3H]QNB as the radioligand; assay type: tissue-based
D(1A) dopamine receptor [4] = target: T2, D(1A) dopamine receptor; test: Binding activity against dopamine D1 receptor in rat brain, using [3H]SCH-23390 as the radioligand; assay type: tissue-based
Method in brief: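 Rat striatum homogenized in 50 mM Tris-HCl pH 7.4 with 5 mM MgSO4, washed and resuspended in 200 vol. Incubated with [3H]SCH 23390 0.45–0.76 nM final, 37 °C, 30 min; nonspecific binding with 1 μM SCH 23390.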

D(2) dopamine receptor [5] = target: T1, D(2) dopamine receptor; test: Binding activity against dopamine D2 receptor in rat brain, using [3H]spiperone as the radioligand
D(2) dopamine receptor [6] = target: T1, D(2) dopamine receptor; test: Binding activity against Dopamine receptor D2 in rat brain, using [3H]spiperone as the radioligand; assay type: tissue-based; method in brief: as §1
[7] = target: Muscarinic acetylcholine receptor; test: Binding activity against muscarinic receptor in rat brain using [3H]QNB as the radioligand; assay type: tissue-based

T1 sequence (P61169 whole entry): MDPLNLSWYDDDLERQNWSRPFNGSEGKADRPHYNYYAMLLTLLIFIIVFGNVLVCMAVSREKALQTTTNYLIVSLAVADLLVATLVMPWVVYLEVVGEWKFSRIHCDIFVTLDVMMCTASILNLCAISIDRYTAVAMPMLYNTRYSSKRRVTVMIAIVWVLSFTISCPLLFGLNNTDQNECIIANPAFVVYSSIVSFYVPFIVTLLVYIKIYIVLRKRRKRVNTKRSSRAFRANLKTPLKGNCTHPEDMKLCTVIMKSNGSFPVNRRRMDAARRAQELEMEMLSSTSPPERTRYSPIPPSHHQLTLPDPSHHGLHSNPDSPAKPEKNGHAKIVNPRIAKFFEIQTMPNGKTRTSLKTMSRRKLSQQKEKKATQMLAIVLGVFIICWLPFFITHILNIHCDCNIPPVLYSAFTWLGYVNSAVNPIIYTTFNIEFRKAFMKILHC
T2 sequence (P18901 whole entry): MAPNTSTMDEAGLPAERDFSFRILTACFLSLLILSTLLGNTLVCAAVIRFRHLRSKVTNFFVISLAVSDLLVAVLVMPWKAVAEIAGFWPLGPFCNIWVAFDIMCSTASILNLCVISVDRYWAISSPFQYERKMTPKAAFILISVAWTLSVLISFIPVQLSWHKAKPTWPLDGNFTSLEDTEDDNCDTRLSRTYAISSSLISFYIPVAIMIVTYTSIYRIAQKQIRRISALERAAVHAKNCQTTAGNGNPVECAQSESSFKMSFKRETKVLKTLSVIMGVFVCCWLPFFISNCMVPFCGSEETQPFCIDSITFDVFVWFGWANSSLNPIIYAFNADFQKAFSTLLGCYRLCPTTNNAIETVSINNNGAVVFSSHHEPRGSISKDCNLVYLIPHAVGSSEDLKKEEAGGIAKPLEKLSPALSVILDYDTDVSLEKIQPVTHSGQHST

| IC50 (D(2) dopamine receptor [1]) | IC50 (D(1A) dopamine receptor [2]) | IC50 [3] | IC50 (D(1A) dopamine receptor [4]) | IC50 (D(2) dopamine receptor [5]) | IC50 (D(2) dopamine receptor [6]) | IC50 [7] | Compound |
| --- | --- | --- | --- | --- | --- | --- | --- |
| 6970 nM | 305 nM | 2600 nM |  |  |  |  | C/C=C1/c2ccccc2C=C(N2CCN(C)CC2)c2ccccc21 |
| 2650 nM | 74 nM | 1020 nM |  |  |  |  | CC1c2ccccc2C=C(N2CCN(C)CC2)c2ccccc21 (stereo unspecified) |
|  |  |  | 895 nM | > 10000 nM |  |  | CN1CCN(C2=Nc3ccccc3Nc3ccccc32)CC1 |
|  |  |  | 63 nM |  | 218 nM | 55 nM | CN1CCN(C2=Nc3ccccc3Nc3ccc(Cl)cc32)CC1 [ISOCLOZAPINE] |
